Experimental data published in ChEMBL document CHEMBL2016531, “Identification of NAE Inhibitors Exhibiting Potent Activity in Leukemia Cells: Exploring the Structural Determinants of NAE Specificity” (ACS Med Chem Lett, 2011).
Active and inactive are the calls of the source. The calls are words filed in the database; no cut-off is given here.

How the values were obtained:
[1] = target: Ubiquitin-like modifier-activating enzyme 5 (Homo sapiens) (UniProt Q9GZZ9); assay: Inhibition of human recombinant UBA5 assessed as inhibition of […]-UFM1 complex formation at 10 uM after 1.5 hrs by Western blot analysis
Sequence of Ubiquitin-like modifier-activating enzyme 5 (Homo sapiens) (Q9GZZ9 whole entry): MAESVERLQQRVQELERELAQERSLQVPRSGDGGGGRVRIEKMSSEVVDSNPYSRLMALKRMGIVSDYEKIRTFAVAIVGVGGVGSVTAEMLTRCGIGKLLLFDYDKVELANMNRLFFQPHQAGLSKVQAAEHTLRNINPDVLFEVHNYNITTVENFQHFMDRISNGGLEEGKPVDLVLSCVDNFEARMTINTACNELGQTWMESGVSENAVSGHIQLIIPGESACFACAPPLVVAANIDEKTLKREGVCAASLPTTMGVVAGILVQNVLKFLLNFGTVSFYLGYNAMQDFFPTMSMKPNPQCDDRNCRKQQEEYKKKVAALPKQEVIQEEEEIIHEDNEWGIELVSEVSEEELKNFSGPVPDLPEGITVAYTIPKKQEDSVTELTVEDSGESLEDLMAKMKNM
Method in brief: (§1)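 Cell-free gel assay. Purified human recombinant E1 incubated with its matching Ub/Ubl and E2 in 50 mM HEPES pH 7.4, 5 mM MgCl2, 1–20 μM ATP. Inhibitor at 0, 0.001, 0.01, 0.1, 1 or 10 μM, 1.5 h at room temperature. Products resolved by SDS-PAGE, immunoblotted and detected by ECL; densitometry used for semiquantitation.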

[2] = target: T1, NEDD8-activating enzyme E1 catalytic subunit (Homo sapiens) (UniProt Q8TBC4); assay: Inhibition of UBA3-mediated NEDD8 activation at […] after 1.5 hrs by Western blot analysis
T1 sequence (whole entry): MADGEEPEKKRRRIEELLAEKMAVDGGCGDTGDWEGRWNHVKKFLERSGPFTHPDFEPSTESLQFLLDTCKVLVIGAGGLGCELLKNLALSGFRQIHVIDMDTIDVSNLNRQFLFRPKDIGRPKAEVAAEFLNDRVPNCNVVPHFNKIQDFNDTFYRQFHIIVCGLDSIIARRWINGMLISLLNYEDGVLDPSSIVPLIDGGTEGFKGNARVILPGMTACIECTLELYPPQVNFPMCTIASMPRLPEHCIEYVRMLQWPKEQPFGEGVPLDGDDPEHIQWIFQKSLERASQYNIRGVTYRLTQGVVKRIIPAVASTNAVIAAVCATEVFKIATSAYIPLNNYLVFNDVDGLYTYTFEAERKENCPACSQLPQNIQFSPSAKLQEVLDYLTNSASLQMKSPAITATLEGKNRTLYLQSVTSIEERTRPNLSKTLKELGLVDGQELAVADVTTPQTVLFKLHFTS

[3] = target: SUMO-activating enzyme (Homo sapiens) (UniProt Q9UBE0+Q9UBT2); assay: Inhibition of human recombinant SAE1/2 assessed as inhibition of SUMO1-UbcH9 complex formation at 0.001 to 10 uM after 1.5 hrs by Western blot analysis; assay type: protein-complex assay; method in brief: as §1
Homo sapiens [4] = organism: Homo sapiens; assay: Inhibition of human recombinant NAE assessed as inhibition of NEDD8-UbcH12 complex formation at 0.001 to 10 uM after 1.5 hrs by Western blot analysis; method in brief: as §1
Homo sapiens [5] = organism: Homo sapiens; assay: Inhibition of human recombinant UAE assessed as inhibition of UbcH6-Ub complex formation at 0.001 to 10 uM after 1.5 hrs by Western blot analysis; method in brief: as §1
[6] = target: T2, NEDD8-activating enzyme E1 regulatory subunit (Homo sapiens) (UniProt Q13564); assay: Inhibition of APPBP1-mediated NEDD8 activation at […] after 1.5 hrs by Western blot analysis
T2 sequence (whole entry): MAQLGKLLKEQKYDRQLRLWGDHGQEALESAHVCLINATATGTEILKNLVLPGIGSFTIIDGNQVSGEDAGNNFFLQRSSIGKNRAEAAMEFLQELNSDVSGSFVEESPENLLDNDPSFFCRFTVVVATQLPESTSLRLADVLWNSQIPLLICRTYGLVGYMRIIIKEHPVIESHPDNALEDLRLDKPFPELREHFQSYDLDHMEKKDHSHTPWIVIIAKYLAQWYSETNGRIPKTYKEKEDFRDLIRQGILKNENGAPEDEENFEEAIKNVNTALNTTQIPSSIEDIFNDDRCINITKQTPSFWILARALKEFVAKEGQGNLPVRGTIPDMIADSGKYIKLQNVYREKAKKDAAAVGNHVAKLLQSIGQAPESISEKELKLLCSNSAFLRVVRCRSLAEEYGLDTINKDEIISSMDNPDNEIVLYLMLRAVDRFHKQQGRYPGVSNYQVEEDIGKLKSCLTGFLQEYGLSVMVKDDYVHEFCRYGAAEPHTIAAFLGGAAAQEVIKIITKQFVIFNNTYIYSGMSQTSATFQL

K562 = assay: Antiproliferative activity against human K562 cells after 72 hrs by CellTiter-Glo assay; assay type: functional, cell-based; settings: K562, 72 h
Method in brief: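 K562 leukemia cells exposed to increasing concentrations for 72 h; growth and viability read by CellTiter-Glo luminescence.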

- inhibition [1]: inactive
- inhibition [2]: Active
- inhibition [3]: Active
- inhibition (Homo sapiens [4]): Active
- inhibition (Homo sapiens [5]): Active
- inhibition [6]: Active
- EC50 (K562): 125 nM
Compound: NS(=O)(=O)OC[C@H]1O[C@@H](n2cnc3c(N[C@H]4CCc5ccccc54)ncnc32)[C@H](O)[C@@H]1O
